Screening data (PubChem)
NPY-Y2 antag – NPY-Y2 (human) receptor antagonism. NPY-Y2 expressing cells, antagonist mode. 140,000 tested, 0.99% active. AID 793. P49146. inhibition, % at 2.7 µM
NPY-Y1 antag – blocks the human neuropeptide Y Y1 receptor. P25929. HEK293-CNG Y1 cells, membrane potential fluorescence; NPY at EC95, then isoproterenol. inhibition, % at 3.6 µM. 200,000 tested, 1% active. AID 1040;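 active means inhibition above the campaign mean inhibition of all tested compounds plus 3 SD, cut at about 20% in these data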
Target sequence (P25929 whole entry, looked up): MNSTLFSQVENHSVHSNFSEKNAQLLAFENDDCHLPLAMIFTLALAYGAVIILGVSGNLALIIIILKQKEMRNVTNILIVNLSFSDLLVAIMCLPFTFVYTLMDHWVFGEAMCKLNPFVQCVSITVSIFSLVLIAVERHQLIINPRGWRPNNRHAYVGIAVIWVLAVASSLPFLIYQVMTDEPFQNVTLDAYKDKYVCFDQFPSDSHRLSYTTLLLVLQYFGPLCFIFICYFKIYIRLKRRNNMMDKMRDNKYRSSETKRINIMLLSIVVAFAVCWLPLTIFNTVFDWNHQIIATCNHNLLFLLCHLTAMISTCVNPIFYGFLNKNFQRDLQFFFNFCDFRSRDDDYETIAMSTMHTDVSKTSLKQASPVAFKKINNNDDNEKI
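Material: HEK293 cells with Y1 receptor plus CNG channel; times: compound incubation 1 h at room temperature, readout 45 min post-stimulation; signal: fluorescence, membrane potential probe; read-out basis: fluorescence ratio normalized to % inhibition between controls; benchmarks: full-block control isoproterenol-only wells, zero-block control NPY plus isoproterenol wells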
NPY1 pot ag – human NPY-Y1 potentiation or agonism, primary screen; P25929; activation, % at 3.6 µM; 220,000 tested, 0.37% active; NPY-Y1 expressing cells, potentiator/agonist activation; in the data active means activation above about 33%, passing the limit was not always enough;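 further: cells stimulated with NPY at EC10 then isoproterenol at EC100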
NPY2 pot ag – potentiators or agonists of human neuropeptide Y receptor Y2; P49146; cells expressing NPY-Y2, potentiator/agonist read-out; activation, % at 3.6 µM; 220,000 tested, 0.45% active; AID 1359; in the data active means activation above about 27%;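 further: cells stimulated with NPY near EC25 plus isoproterenol at EC100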
RAM inhibit – yeast RAM network inhibition | S. cerevisiae dse1pr::URA3 reporter, 5-FOA growth OD615, 2 d; analog-sensitive cbk1-as2 kinase mutant strain | inhibition, % at 50 µM | 190,000 tested, 1.8% active | AID 868;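 active means inhibition above a set limit, 3 SD over mean compound inhibition, cut at about 8.4% in these data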;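 further: inhibition rescues growth on 5-FOA so higher OD means more RAM inhibition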
INS promoter inh – TRM-6 insulin promoter activity inhibition; TRM-6 cells, insulin promoter-eGFP reporter, imaging; reporter expression induced with tamoxifen; inhibition, % at 2 µM; 130,000 tested, 0.9% active; AID 1273;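 active means inhibition above the mean plus 3 SD, with well images judged a real hit on visual review, cut at about 60% in these data, passing the limit was not always enough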
NPY1 antag conf – confirmation of human neuropeptide Y receptor Y1 antagonists; shares compounds with NPY-Y1 antag; HEK293-CNG NPY-Y1, membrane potential fluorescence, cAMP; NPY challenge against isoproterenol-raised cAMP; inhibition, % at 3.6 µM; 1,200 tested, 21% active; in the data active means inhibition above about 20%
NPY2 antag ctr – counter-screen for NPY-Y1 antagonists: human NPY-Y2 antagonism; 1,200 tested, 28% active; inhibition, % at 3.6 µM; AID 1255; shares compounds with NPY-Y1 antag; HEK293 NPY-Y2 CNG membrane potential fluorescence; cells given NPY, then isoproterenol
A number is an active result; . = inactive; / = no result given. A selection: hits, their analogues and other compounds. The true share with any hit is near 3.8%. Unless noted, no stated cut-off is given here; in the data, active means inhibition above about 17%; inactive means the rest.

SMILES	NPY-Y2 antag	NPY-Y1 antag	NPY1 pot ag	NPY2 pot ag	RAM inhibit	INS promoter inh	NPY1 antag conf	NPY2 antag ctr
Cc1cccc(Oc2cc(NC(=O)Cn3cnc([N+](=O)[O-])n3)cc([N+](=O)[O-])c2)c1	.	.	.	.	.	.	/	/
COc1cc(-c2noc(-c3ccccc3C(=O)NCc3ccco3)n2)cc(OC)c1OC	.	25.3	.	.	.	.	.	.
Cc1ccsc1-c1nc(CSCC(=O)NCc2ccc3c(c2)OCO3)c(C)o1	.	21	.	.	.	/	.	.
CCN1C(=O)c2ccc(C(=O)NCc3ccc4c(c3)OCO4)cc2C1=O	.	26	.	.	.	.	.	.
CN1CCN(CCCC(=O)c2ccc(C3CCCC3)cc2)CC1	.	26	.	.	.	.	.	.
CCC(C)N1C(=O)CN(C2CCCCCC2)C(=O)C1c1ccccc1F (stereo not given)	/	24.3	.	.	.	.	.	.
CCc1ccc(C(=O)CSc2nc(C)cc(=O)[nH]2)cc1	/	.	.	.	.	/	/	/
COc1cccc(/C(C#N)=C/c2c(-c3ccc(Cl)cc3)nc3c(C)cccn23)c1	.	23	.	.	.	.	.	.
COc1ccccc1NC(=O)c1oc2ccc(C)cc2c1C	.	22	.	.	.	.	.	.
CCc1nnc(NC(=O)CN2C(=O)/C(=C/c3ccc(OC)c(OC)c3)SC2=S)s1	/	.	.	.	.	/	/	/
CC1CC1c1ccc(/C=C(\C#N)C(=O)Nc2ccccc2Cl)o1 (stereo not given)	.	23	.	.	.	/	.	.
C/C(=N\O)c1oc2ccc3c(C)cc(=O)oc3c2c1C	/	/	.	.	/	/	/	/
CCc1ccc(NC(=S)N(Cc2cccc(Br)c2)CC2CCC(C(=O)O)CC2)cc1 (stereo not given)	/	.	.	.	.	/	/	/
C=CCN(CC(=O)Nc1c(C)cccc1CC)C(=O)SCCC	.	.	.	.	.	.	/	/
COc1ccc(C(=O)Nc2ccc(-c3ccc(C)o3)cc2)cc1S(=O)(=O)N1CCOCC1	.	20.2	.	.	.	.	.	.
COc1ccc(C2C(Oc3ccccc3)C(=O)N2c2cc(C)ccc2C)cc1OC (stereo not given)	.	22.4	.	.	.	.	.	.
Cc1cc(C)n(-c2ccc(C(=O)OCC(=O)NCc3ccc(F)cc3)cc2)n1	.	.	.	.	.	/	/	/
COc1ccc(C(=O)OCn2nnc3ccccc3c2=O)cc1[N+](=O)[O-]	/	.	.	.	.	.	/	/
O=C(NNc1cccc([N+](=O)[O-])c1)/C(=C\c1cccnc1)NC(=O)c1ccccc1	/	/	.	.	/	/	/	/
COc1ccc(N(C(=O)C2CCCCC2)S(=O)(=O)c2cccc3cccnc23)cc1	/	31.1	.	.	.	/	21.4	.
Cc1ccc(C(C)C)c(OCc2nn(CC(=O)c3ccc(Cl)cc3)c3[n+]2CCCCC3)c1	/	35	.	.	.	/	.	18
COc1cccc(-c2nnc(SCc3ccc(C#N)cc3)n2Cc2ccco2)c1	.	.	.	.	.	.	/	/
CCOC(=O)N(NC(=O)C(O)(C(C)C)C(C)C)c1ccccc1	/	.	.	.	.	.	/	/
CC(Nc1cccc(F)c1)C(=O)Nc1ccc(S(N)(=O)=O)cc1 (stereo not given)	/	.	.	.	.	/	/	/
C=CCNCC(=O)N1N=C(c2ccc3ccccc3c2)CC1c1ccc(OC)cc1 (stereo not given)	/	32	.	.	.	.	32	50
SMILES	NPY-Y2 antag	NPY-Y1 antag	NPY1 pot ag	NPY2 pot ag	RAM inhibit	INS promoter inh	NPY1 antag conf	NPY2 antag ctr
CCOC(=O)c1c(C)n(-c2ccc(OC)cc2)c2ccc(O)c(CN(C)C)c12	/	/	.	.	/	/	/	/
OCCC1CN(CC(c2ccccc2)c2ccccc2)CCN1C1CCCC1 (stereo not given)	/	23.0	.	.	.	.	.	.
CC(C)(C)NC(=O)Cc1ccc(Cl)c(Cl)c1	/	.	.	.	.	/	/	/
CC(C)(C)c1ccc(Cn2c(=N)n(CC(O)c3ccco3)c3ccccc32)cc1 (stereo not given)	/	47.0	.	.	.	/	21.6	30.8
Cc1cc(SCC(=O)c2cccs2)nc2c(C)cccc12	.	22	.	.	8.9	.	.	.
Cc1ccc(S(=O)(=O)Nc2cc(C)nn2-c2ccccc2)cc1	.	33	.	.	.	.	.	.
C#CCn1c(S(=O)(=O)Cc2ccc(OC)cc2)nc(-c2ccccc2)c1-c1ccccc1	.	20	.	.	.	.	.	.
Cc1ccccc1OCCCn1c(=O)sc2ccccc21	.	26.8	.	.	.	.	.	.
O=C(NNc1cccc(Cl)n1)c1ccc(Cl)cc1Cl	.	.	.	.	.	.	/	/
CCOc1[nH]n(-c2ccccc2)c(=O)c1C=NCc1cccnc1	/	.	.	.	.	/	/	/
C=CCN(CC=C)C(=O)c1ccccc1NC(=O)c1ccccc1C	.	.	.	.	.	.	/	/
Cc1sc(NC(=O)/C=C/c2ccco2)c(C(=O)O)c1C	/	/	.	.	/	/	/	/
CCN(C(=O)c1ccc(C(C)(C)C)cc1)c1nnc(Cn2nnc3ccccc32)s1	.	31.1	.	.	.	/	40.5	.
COc1cc(COCC(O)CN2CCOCC2)cc(OC)c1OC (stereo not given)	.	.	.	.	.	/	/	/
Clc1ccc(C[n+]2cc(-c3ccccc3)n3c2CCCCC3)c(Cl)c1	/	50.2	.	.	.	/	32.9	22.0
O=C(CSCc1nc2ccccc2[nH]1)N1CCN(c2cccc(Cl)c2)CC1	.	21	.	.	.	.	.	.
COc1ccc(-c2cc(C(=O)Nc3ccccc3N3CCOCC3)c3ccccc3n2)cc1OC	/	29.6	.	.	.	/	.	.
Cc1ccc(CCNC(=O)c2cc(-c3ccncc3)nc3ccccc23)cc1	/	/	.	.	/	/	/	/
Cc1cccc(N(C(=O)c2nsc(Cl)c2Cl)C(C(=O)NC2CCCC2)c2ccc(O)cc2)c1 (stereo not given)	.	.	.	.	.	.	/	/
CCCCN(c1ccc(C(=O)OC)cc1)S(=O)(=O)c1ccccc1	/	86	.	.	.	.	.	.
OCC1(CCc2ccccc2)CCN(Cc2cc(F)ccc2-n2cccn2)CC1	/	23	.	.	.	/	.	.
C[C@@H]1CN(C(=O)c2nc3ccc(Cl)cn3c2CNCC[C@@H]2C[C@@H]3C=C[C@H]2C3)C[C@H](C)O1	/	24	.	.	.	/	.	.
Cc1c(C=N)c(O)n(C)c(=O)c1C#N	/	/	.	.	/	/	/	/
